Assay outcomes (PubChem)
HSF1 inhib – HSF1 inhibition; NIH3T3-HGL HSE-luciferase, MG132-induced, luminescence 8 h; hits give low values; activity change, negative = inhibition, % at 7.5 µM (by protocol); 300,000 compounds, 0.77% hits; AID 2098;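 active means more than half of replicate wells show activity change below -50%, luminescence cut by over half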;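 further: luciferase reports HSF-1 transcriptional activity via heat shock element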
HSP90 refold inh – blocks HSP90-mediated luciferase refolding in reticulocyte lysate. Rabbit reticulocyte lysate, luciferase refolding luminescence, 3 h. inhibition, % at 5.6 µM. 290,000 compounds, 0.91% hits. AID 1789;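 active means inhibition above the screen-wide mean plus 3 SD, computed separately per campaign, cut at about 16% in these data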;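 further: inhibitors lower the luminescence because luciferase stays unfolded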
HSF1 activator – increases HSF-1 driven luciferase reporter signal | NIH3T3-HGL HSF-1 luciferase reporter, MG132, 8 h; 100% = twice DMSO control signal | activation, % at 9 µM | 300,000 compounds, 1.7% hits | AID 504408;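 active means mean replicate activation of at least 50% with a set share of replicates each reaching 50%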
Lipid droplet – modulators of hepatic lipid droplet formation. AML12 mouse hepatocytes, oleate lipid droplets, BODIPY imaging. 240,000 compounds, 0.4% hits. inhibition, % at 6.5 µM;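 active means lipid droplet intensity inhibited by at least 50%, with more than 500 cells counted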
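Assay system: AML12 mouse liver cells | Compound: 6.5 µM single-point dosing | Schedule: Overnight exposure | Technique: Fluorescence imaging, 20x objective, two fields per well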
HCV NS3 hel inh – inhibitors of Hepatitis C virus NS3 helicase; NS3 helicase DNA unwinding, Cy5 molecular beacon fluorescence; inhibition, % at 10.9 µM; 290,000 compounds, 0.56% hits; AID 1800;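 active means inhibition above the mean of all tested compounds plus 3 SD, set per campaign, cut at about 35% in these data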
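Test system: hepatitis C virus NS3 helicase domain fragment enzyme. Also added: annealed dual-labelled DNA beacon duplex, ATP-started. Timing: 60 min unwinding reaction at 25 °C after ATP addition. Technique: Cy5 fluorescence. Measure: % inhibition of unwinding.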
Large screens that a line does not name were inactive. Rows were chosen to be rich in hits. Some 3.8% of all compounds tested hit in one or more screens of this group.

O=C(Nc1nc2cc3c(cc2s1)OCCO3)c1ccc([N+](=O)[O-])o1	HSF1 activator 104
CC1CCN(CC(=O)c2cccs2)CC1	HSF1 inhib -62
CC(C)(C)OC(=O)N[C@@H](Cc1ccccc1)C(=O)NCC1CCC(C(=O)N[C@@H](CC(=O)O)C(=O)O)CC1 (stereo partly drawn)	HSF1 inhib -63 (no result: Lipid droplet)
COc1ccc2nc(Nc3ccccc3OC)sc2c1	HSF1 activator 73
O=C(CN1CCC(C(=O)c2ccc3c(c2)OCCO3)CC1)Nc1ccccc1C(F)(F)F	none
NC(=O)c1ccccc1NC(=O)c1ccc2ccccc2c1	HSF1 activator 66
Cc1cc2nc(-c3ccc(NC(=O)C(C)C)cc3)oc2cc1C	none
Cc1cccn2cc(-c3ccc(F)cc3)nc12	none (no result: Lipid droplet)
COc1ccc2[nH]c(C)c(-c3csc(N)n3)c2c1	none
Cc1ccc(S(=O)(=O)c2nc(S(=O)(=O)c3ccc(C)cc3)c(N3CCN(CCO)CC3)s2)cc1	HSF1 activator 57
CC(C)(C)c1ccc(C(=O)Nc2ccc([N+](=O)[O-])cn2)cc1	HSF1 activator 54
COC(=S)N/C(=N\S(=O)(=O)c1ccc(Cl)cc1)c1ccccc1	none
Cc1ccc(S(=O)(=O)N(CC(=O)Nc2cccc(C)c2C)C(=O)N2CCN(C)CC2)cc1	none (no result: HSP90 refold inh, Lipid droplet, HCV NS3 hel inh)
O=c1c2ccccc2nc(SCc2cn3ccsc3n2)n1-c1ccccc1	HSF1 activator 64.6
CC(C)(C)c1ccc(OCC(=O)N2CCCCCC2)c(Br)c1	HSF1 activator 69
O=C(CCc1nnc(CCCCc2ccccc2)o1)NCCc1cccnc1	none
CCOC(=O)N1CCN(C(=O)c2ccc3c(c2)sc2nc(-c4ccc(OC)cc4)cn23)CC1	none (no result: HSF1 inhib, HSF1 activator)
Cc1ccc(NC(=O)c2ccc([N+](=O)[O-])cc2Cl)nc1	HSF1 activator 52
COc1ccc(OC)c(N(C(=O)c2snc(C(N)=O)c2N)C(C(=O)NCc2ccccc2)c2ccc(O)cc2)c1 (stereo not drawn)	none
CC1CN(c2ncnc3c2cnn3-c2ccc(Cl)cc2)CC(C)O1 (stereo not drawn)	HSP90 refold inh 16.4 (no result: Lipid droplet)
O=C(NCCNc1ccnc2cc(Cl)ccc12)c1ccccc1F	HSF1 inhib -79
O=C(NC1CCCC1)C(c1ccsc1)N(CCc1ccccc1)C(=O)Cc1cccs1 (stereo not drawn)	none (no result: HSF1 inhib, HSF1 activator)
CCOC(=O)c1sc2c(c1C)c(=O)n(CCO)c(=O)n2Cc1ccccc1	none
O=C(OCC(=O)c1cccs1)c1ccccc1	none (no result: Lipid droplet)
O=C(O)CCC(=O)Nc1ccccc1C(=O)N1CCN(c2ccc(Cl)cc2)CC1	none
Cc1cccn2cc(-c3ccccc3)nc12	HSF1 activator 68.6 (no result: Lipid droplet)
Nc1nc(SCC(=O)Nc2ccc([N+](=O)[O-])cc2)[nH]c(=O)c1NC(=O)c1ccc(Br)o1	none
COCCNC(=S)N(CCc1c(C)[nH]c2ccc(F)cc12)Cc1ccco1	HSF1 activator 53
Cc1onc(-c2ccccc2)c1C(=O)Nc1nnc(C(C)(C)C)s1	none
Cc1ccc(-c2noc(C3CCCN(C(=O)c4cccc([N+](=O)[O-])c4)C3)n2)o1 (stereo not drawn)	none
O=C(CSc1ncnc2c1nnn2-c1ccc(F)cc1)NCC1CCCO1 (stereo not drawn)	HSF1 activator 74 (no result: Lipid droplet)
COc1ccc(OC)c(-c2cc(C(=O)N/N=C/c3cc(OC)c(OC)cc3OC)c3ccccc3n2)c1	HSF1 inhib -69 (no result: HSP90 refold inh, Lipid droplet, HCV NS3 hel inh)
CCN(c1ccccc1)S(=O)(=O)c1csc(C(N)=O)c1	none
O=C(NC(=S)N1CCN(c2ccc(F)cc2)CC1)c1cccs1	HSF1 activator 103
N#CC(C#N)=Cc1ccc(NC(=O)c2ccc(Br)cc2)cc1	none
O=C(NCc1ccc(Cl)cc1)C(=O)NCC1OCCN1S(=O)(=O)c1cc(F)ccc1F (stereo not drawn)	none
CCOCCCN(C(=O)Cn1nnc(-c2ccc(C)o2)n1)C(C(=O)NC1CCCC1)c1ccco1 (stereo not drawn)	none
COc1cc(NC(=O)CSc2nnc3ccc(-c4cccnc4)nn23)cc(OC)c1	none (no result: HSP90 refold inh, Lipid droplet, HCV NS3 hel inh)
CCC(C)(C(=O)NC1CCCC1)N(CC1CCCO1)C(=O)c1ccc2c(c1)OCO2 (stereo not drawn)	none (no result: Lipid droplet)
CCCC(CCC)=NNC(=O)c1ccccc1F	none
O=C(CSc1nnc(CNC(=O)c2cccs2)o1)NCc1ccc(F)cc1	HSF1 inhib -55
COc1ccc(/C=C(/NC(=O)c2ccccc2)c2nc3ccccc3[nH]2)cc1OC	none (no result: Lipid droplet)
Cc1occc1C(=O)N/N=C/C(Br)=C\c1ccccc1	HSF1 activator 363
Clc1cccc(/C=N/Nc2nnc(Cl)c3ccccc23)c1	HSF1 activator 57 (no result: Lipid droplet)
O=C(/C(=C/c1ccc(Cl)cc1)c1nc2ccccc2[nH]1)c1cccs1	HSF1 activator 241
CC(C)Cn1c(N)c(C(=O)COC(=O)c2ccc([N+](=O)[O-])o2)c(=O)n(C)c1=O	HSF1 activator 67
COCCN(C(=O)CSc1nnc(-c2ccccc2F)n1C)c1c(N)n(Cc2ccccc2)c(=O)[nH]c1=O	none
